As a reminder, the MIC is the least concentration at which growth counts as inhibited.

One data set deals with RAW264.7. Description: Inhibition of LPS-induced nitric oxide production in mouse RAW264.7 cells incubated for 24 hrs by Griess reagent based assay. It is filed as functional, cell-based. Conditions: raw264.7. The method, boiled down:
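RAW 264.7 cells were seeded at 5.0 × 10^5 cells/mL and held 24 h at 37 °C, 5% CO2. Medium was discarded and cells were stimulated with 1 μg/mL LPS with or without compound for 24 h at 37 °C. Supernatant was mixed 1:1 with Griess reagent for 10 min at room temperature. Absorbance was read at 570 nm against a sodium nitrite calibration curve, giving IC50.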
For orientation: Griess reagent forms a coloured azo dye with nitrite.

Data set [1] in a line: Toxicity in mouse RAW264.7 cells assessed as cell viability at 10 uM by MTT assay. It is filed as cell-based. Conditions: read-out: Activity. Background: Tetrazolium assays rely on reduction of a dye to a coloured formazan, in cell work by metabolically active cells.
Data set [2] has as its system Micrococcus luteus. The experiment in a line: Antibacterial activity against Micrococcus luteus by CLSI protocol based method. It is filed as functional. In a few lines: (§1)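 Strains came from the Microbiological Resources Center, Bangkok, Thailand. Antibacterial testing followed Clinical and Laboratory Standards Institute recommendations.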
For data set [3], the system named is Streptococcus mutans. The experiment in a line: Antibacterial activity against Streptococcus mutans by CLSI protocol based method. It is filed as functional. In a few lines: as §1
The test system of data set [4] is Staphylococcus epidermidis. Description: Antibacterial activity against Staphylococcus epidermidis by CLSI protocol based method. It is filed as functional. The method, boiled down: as §1
The test system of data set [5] is Bacillus cereus. Description: Antibacterial activity against Bacillus cereus by CLSI protocol based method. It is filed as functional. In a few lines:
as §1

The next data set deals with Staphylococcus aureus. Description: Antibacterial activity against Staphylococcus aureus by CLSI protocol based method. It is filed as functional. In a few lines: as §1
Data set [6] has as its system Pseudomonas aeruginosa. Description: Antibacterial activity against Pseudomonas aeruginosa by CLSI protocol based method. It is filed as functional. The method, boiled down: as §1
The test system of data set [7] is Escherichia coli. Description: Antibacterial activity against Escherichia coli by CLSI protocol based method. It is filed as functional. In a few lines: as §1
For data set [8], the system named is Shigella flexneri. Description: Antibacterial activity against Shigella flexneri by CLSI protocol based method. It is filed as functional. The method, boiled down: as §1
For data set [9], the system named is Micrococcus luteus. The experiment in a line: Antibacterial activity against Micrococcus luteus at >128 ug/ml by CLSI protocol based method. It is filed as functional, organism-based. In a few lines:
as §1

Data set [10] relates to Streptococcus mutans. The experiment in a line: Antibacterial activity against Streptococcus mutans at >128 ug/ml by CLSI protocol based method. It is filed as functional, organism-based. In a few lines:
as §1

For data set [11], the system named is Bacillus cereus. The experiment in a line: Antibacterial activity against Bacillus cereus at >128 ug/ml by CLSI protocol based method. It is filed as functional, organism-based. In a few lines:
as §1

Data set [12] concerns Pseudomonas aeruginosa. The experiment in a line: Antibacterial activity against Pseudomonas aeruginosa at >128 ug/ml by CLSI protocol based method. It is filed as functional, organism-based. In a few lines: as §1
The subject of data set [13] is Escherichia coli. Description: Antibacterial activity against Escherichia coli at >128 ug/ml by CLSI protocol based method. It is filed as functional, organism-based. In a few lines: as §1
Data set [14] deals with Shigella flexneri. The experiment in a line: Antibacterial activity against Shigella flexneri at >128 ug/ml by CLSI protocol based method. It is filed as functional, organism-based. In a few lines: as §1

Values after ≈ are worked out from the molar mass of the structure shown. Active and inactive are the calls of the source. The rule behind the calls is not given here.

Take `COc1c2c(cc3occ(-c4ccc(OCC=C(C)C)c(O)c4)c(=O)c13)OC(C)(C)C=C2`: the IC50 entry in the data set with RAW264.7 was “Not Active”. Further, in [1], the viability at 10 µM was found to be 64.5%. In addition, the MIC entry in the data set with Micrococcus luteus [2], with Streptococcus mutans [3], in the data set on Bacillus cereus [5], with Pseudomonas aeruginosa [6] and in the data set with Escherichia coli [7] was “inactive” throughout. In addition, the MIC (in data set [4]; against Staphylococcus aureus; against Shigella flexneri [8]) was 128 µg/mL (≈ 295 µM) in each case. Moreover, the result in the data set on Micrococcus luteus [9], with Streptococcus mutans [10], in the data set on Bacillus cereus [11], in the data set on Pseudomonas aeruginosa [12] and in the data set on Escherichia coli [13] was inactive.

Take `CC(C)=CCOc1ccc(-c2coc3cc(OCC=C(C)C)cc(O)c3c2=O)cc1`: the IC50 entry in the data set on RAW264.7 is on record as “Not Active”. In [1], the viability at 10 µM turned out to be 72.2%. The MIC result in the data set on Micrococcus luteus [2], in the data set on Streptococcus mutans [3], in the data set with Bacillus cereus [5], with Pseudomonas aeruginosa [6] and in the data set on Escherichia coli [7] was “inactive” throughout. Further, the MIC (in data set [4]; against Staphylococcus aureus; against Shigella flexneri [8]) was 128 µg/mL (≈ 315 µM) throughout. For the same compound, the outcome in the data set on Micrococcus luteus [9], in the data set on Streptococcus mutans [10], in the data set with Bacillus cereus [11], in the data set with Pseudomonas aeruginosa [12] and with Escherichia coli [13] was inactive.

`COc1cc(O)c2c(=O)c(-c3ccc(OCC=C(C)C)cc3)coc2c1`: the IC50 result in the data set on RAW264.7 is given as “Not Active”. The viability at 10 µM in [1] is 65.3%. Further, the MIC result in the data set on Micrococcus luteus [2], in the data set with Streptococcus mutans [3], with Bacillus cereus [5], with Pseudomonas aeruginosa [6], with Escherichia coli [7] and in the data set with Shigella flexneri [8] was “inactive” in each case. Also, the MIC (in data set [4]; with Staphylococcus aureus) was 128 µg/mL (≈ 363 µM) in each case. Further, the outcome in the data set with Micrococcus luteus [9], in the data set on Streptococcus mutans [10], with Bacillus cereus [11], in the data set with Pseudomonas aeruginosa [12], with Escherichia coli [13] and with Shigella flexneri [14] was inactive.

`COc1c2c(cc3occ(-c4ccc(OCC=C(C)C)cc4O)c(=O)c13)OC(C)(C)C=C2`: the MIC entry in the data set with Micrococcus luteus [2], in the data set on Streptococcus mutans [3], in the data set with Bacillus cereus [5], in the data set on Pseudomonas aeruginosa [6], in the data set on Escherichia coli [7] and with Shigella flexneri [8] was “inactive” throughout. Moreover, the MIC (in [4]; against Staphylococcus aureus) was 128 µg/mL (≈ 295 µM) throughout. The result with Micrococcus luteus [9], in the data set with Streptococcus mutans [10], in the data set on Bacillus cereus [11], with Pseudomonas aeruginosa [12], with Escherichia coli [13] and with Shigella flexneri [14] was inactive.
